# Experimental data collected from several papers.
# Protocols differ between the studies behind these lines.
# Organism: Plasmodium falciparum
# Observed: parasite growth
Structure (SMILES),test,system,setting,measurement,value
O=C(Nc1ccc(F)cc1C(=O)O)c1ccc(-c2ccccc2)cc1,SYBR Green,NF54,"10 µM, 96 h, blood stage",inhibition,12.7%
CCn1cc(-c2ccnn2C)c(=O)c2cc(F)c(N3CCC(C)CC3)cc21,,3D7,"72 h, blood stage",EC50,> 10000 nM
O=C(Nc1c(F)cccc1C(=O)O)c1ccc(-c2ccccc2)cc1,,NF54,"2 µM, 48 h, gametocyte",inhibition,38.8%
CCn1cc(-c2nnc(-c3cccnc3)o2)c(=O)c2cc(F)c(N3CCC(C)CC3)cc21,,3D7,"72 h, blood stage",EC50,> 10000 nM
CN1CCN(c2ncc(-c3ccc4c(Nc5cnccn5)ccnc4c3)cn2)CC1,,D6,"drug-resistant strain, blood stage",EC50,26 nM
Cc1ccc(-c2ccccc2C(=O)Nc2c(C)cccc2C(=O)O)cc1,SYBR Green,NF54,"10 µM, 96 h, blood stage",inhibition,8.4%
CN1CCN(S(=O)(=O)c2ccc(-c3ccc4c(Nc5ccc6[nH]nnc6c5)ccnc4c3)cc2)CC1,,D6,"drug-resistant strain, blood stage",EC50,27 nM
O=C(Nc1cc(F)ccc1C(=O)O)c1ccc(-c2ccccc2)cc1,,NF54,"2 µM, 48 h, gametocyte",inhibition,13.8%
CCn1cc(-c2nc(C)no2)c(=O)c2cc(F)c(N3CCC(C)CC3)cc21,,3D7,blood stage,EC50,7.62 nM
CN1CCN(S(=O)(=O)c2ccc(-c3ccc4c(Nc5ccnnc5)ccnc4c3)cc2)CC1,,D6,"drug-resistant strain, blood stage",EC50,2100 nM
CCNC(=O)c1cn(CC)c2cc(N3CCC(C)CC3)c(F)cc2c1=O,,3D7,"72 h, blood stage",EC50,477 nM
O=C(c1ccc(Nc2nccc(-c3ccc4ccccc4c3)n2)cc1)N1CCC(N2CCCC2)CC1,SYBR Green,3D7,"1 µM, blood stage",inhibition,> 75%
c1cnc(Nc2ccnc3cc(-c4cn[nH]c4)ccc23)cn1,,D6,"drug-resistant strain, blood stage",EC50,940 nM
Cc1cccc(C(=O)O)c1NC(=O)c1cccc(-c2ccccc2)c1,,NF54,"2 µM, 48 h, gametocyte",inhibition,31.8%
CCCC1CCN(c2cc3c(cc2F)c(=O)c(-c2nc(C)no2)cn3CC)CC1,,3D7,"72 h, blood stage",EC50,8 nM
